Measurements published in ChEMBL document CHEMBL3232844, “Synthesis and structure activity relationships of schweinfurthin indoles” (2014).

Tests used:
Type in all cases: functional
[1] = tested on: SF-268; assay: Cytotoxicity against human SF268 cells
Summary of the method: (§1)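 Tested in a 60-cell-line human tumor panel screen; the read-out is growth inhibition, reported as GI50 for each cell line.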

[2] = tested on: MCF7; assay: Cytotoxicity against human MCF7 cells; summary of the method: as §1
[3] = tested on: 786-0; assay: Cytotoxicity against human 786-0 cells; summary of the method: as §1
[4] = tested on: SNB-19; assay: Cytotoxicity against human SNB19 cells; summary of the method: as §1
[5] = Cytotoxicity against human OVCAR8 cells; summary of the method: as §1
[6] = tested on: T47D; assay: Cytotoxicity against human T47D cells
Summary of the method: (§2)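 Cell line run as part of the 60-cell-line screening panel; growth inhibition was reported as a GI50 for each line.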

[7] = tested on: NCI-H460; assay: Cytotoxicity against human NCI-H460 cells; summary of the method: as §1
[8] = tested on: COLO 205; assay: Cytotoxicity against human COLO205 cells; summary of the method: as §1
[9] = tested on: HCT-116; assay: Cytotoxicity against human HCT116 cells; summary of the method: as §1
[10] = tested on: SK-MEL-5; assay: Cytotoxicity against human SK-MEL-5 cells; details: read-out: pLC50 (the source's name) (converted); summary of the method: as §1
[11] = Cytotoxicity against human NCI-ADR-RES cells; summary of the method: as §1
[12] = tested on: MDA-MB-231; assay: Cytotoxicity against human MDA-MB-231 cells; summary of the method: as §1
[13] = tested on: SK-OV-3; assay: Cytotoxicity against human SKOV3 cells; summary of the method: as §1
[14] = tested on: LOX IMVI; assay: Cytotoxicity against human LOXIMVI cells; summary of the method: as §1
[15] = tested on: K562; assay: Cytotoxicity against human K562 cells; summary of the method: as §1
[16] = tested on: MOLT-4; assay: Cytotoxicity against human MOLT4 cells; summary of the method: as §1
[17] = tested on: HCC 2998; assay: Cytotoxicity against human HCC2998 cells; summary of the method: as §1
[18] = tested on: A549; assay: Cytotoxicity against human A549 cells; summary of the method: as §1
[19] = Cytotoxicity against human UACC62 cells; details: UACC-62, read-out: pLC50 (the source's name) (converted); summary of the method: as §2
[20] = Cytotoxicity against human OVCAR5 cells; summary of the method: as §1
[21] = tested on: SF-539; assay: Cytotoxicity against human SF539 cells; summary of the method: as §1
[22] = tested on: CCRF-CEM; assay: Cytotoxicity against human CCRF-CEM cells
[23] = tested on: SK-MEL-2; assay: Cytotoxicity against human SK-MEL-2 cells; summary of the method: as §1
[24] = tested on: IGROV-1; assay: Cytotoxicity against human IGROV1 cells; summary of the method: as §1
[25] = tested on: CAKI-1; assay: Cytotoxicity against human Caki1 cells; summary of the method: as §1
[26] = tested on: SNB-75; assay: Cytotoxicity against human SNB75 cells; summary of the method: as §2
[27] = tested on: M14; assay: Cytotoxicity against human M14 cells; summary of the method: as §1
[28] = tested on: NCI-H322M; assay: Cytotoxicity against human NCI-H322M cells; summary of the method: as §1
[29] = tested on: HL-60(TB); assay: Cytotoxicity against human HL-60(TB) cells
Summary of the method: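 Tested within the NCI 60-cell-line screen, with GI50 as the read-out. Values are the average of two independent experiments. The lowest concentration tested was 10 nM.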

[30] = tested on: A498; assay: Cytotoxicity against human A498 cells; summary of the method: as §1
[31] = tested on: NCI-H23; assay: Cytotoxicity against human NCI-H23 cells; summary of the method: as §1
[32] = tested on: HOP-62; assay: Cytotoxicity against human HOP62 cells; summary of the method: as §1
[33] = tested on: MDA-MB-435; assay: Cytotoxicity against human MDA-MB-435 cells; summary of the method: as §1
[34] = tested on: ACHN; assay: Cytotoxicity against human ACHN cells; summary of the method: as §1
[35] = tested on: MDA-MB-468; assay: Cytotoxicity against human MDA-MB-468 cells; summary of the method: as §1
[36] = tested on: NCI-H226; assay: Cytotoxicity against human NCI-H226 cells; summary of the method: as §1
[37] = Cytotoxicity against human HCT15 cells; summary of the method: as §1
[38] = tested on: PC-3; assay: Cytotoxicity against human PC3 cells; summary of the method: as §1
[39] = tested on: KM12; assay: Cytotoxicity against human KM12 cells; summary of the method: as §1
[40] = Cytotoxicity against human OVCAR4 cells; summary of the method: as §1
[41] = Cytotoxicity against human UO31 cells; summary of the method: as §2
[42] = tested on: DU-145; assay: Cytotoxicity against human DU145 cells; summary of the method: as §1
[43] = tested on: BT-549; assay: Cytotoxicity against human BT549 cells; summary of the method: as §1
[44] = read-out: pLC50 (the source's name) (converted)

COc1cc(/C=C/c2cc(O)c3c(c2)C[C@@H]2C(C)(C)[C@H](O)CC[C@@]2(C)O3)cc2c1ccn2C
GI50 [1]: 12.9 nM | CC50 [1, 44]: 69.2 µM | TGI ([1]; read-out: pTGI (converted)): 24 µM | GI50 [2]: 661 nM | LC50 [2]: 50.1 µM | TGI ([2]; read-out: pTGI (converted)): 12.3 µM | GI50 [3]: 27.5 nM | LC50 (concentration killing 50% of cells) [3]: 7.94 µM | TGI ([3]; read-out: pTGI (converted)): 1700 nM | GI50 [4]: 14.1 nM | CC50 [4, 44]: 41.7 µM | TGI ([4]; read-out: pTGI (converted)): 13.8 µM | GI50 ([5]; OVCAR-8): 4.27 µM | CC50 ([5]; OVCAR-8, read-out: pLC50 (the source's name) (converted)): 89.1 µM | TGI ([5]; OVCAR-8, read-out: pTGI (converted)): 39.8 µM | GI50 [6]: 7.41 µM | CC50 [6, 44]: 63.1 µM | TGI ([6]; read-out: pTGI (converted)): 23.4 µM | GI50 [7]: 309 nM | CC50 [7, 44]: 89.1 µM | TGI ([7]; read-out: pTGI (converted)): 23.4 µM | GI50 [8]: 5.62 µM | CC50 [8, 44]: 42.7 µM | TGI ([8]; read-out: pTGI (converted)): 17.8 µM | GI50 [9]: 407 nM | CC50 [9, 44]: 35.5 µM | TGI ([9]; read-out: pTGI (converted)): 13.5 µM | CC50 [10]: 12 µM | GI50 [11]: 9.55 µM | CC50 [11, 44]: 89.1 µM | TGI ([11]; read-out: pTGI (converted)): 46.8 µM | GI50 [12]: 3.89 µM | LC50 [12]: 51.3 µM | TGI ([12]; read-out: pTGI (converted)): 19.1 µM | LC50 [13]: 89.1 µM | TGI ([13]; read-out: pTGI (converted)): 35.5 µM | GI50 [14]: 123 nM | CC50 [14, 44]: 26.9 µM | TGI ([14]; read-out: pTGI (converted)): 4.57 µM | GI50 [15]: 81.3 nM | CC50 [15, 44]: 89.1 µM | TGI ([15]; read-out: pTGI (converted)): 6.31 µM | GI50 [16]: 38.9 nM | CC50 [16, 44]: 89.1 µM | TGI ([16]; read-out: pTGI (converted)): 14.8 µM | GI50 [17]: 214 nM | CC50 [17, 44]: 45.7 µM | TGI ([17]; read-out: pTGI (converted)): 18.6 µM | GI50 [18]: 9.55 µM | CC50 [18, 44]: 58.9 µM | TGI ([18]; read-out: pTGI (converted)): 23.4 µM | CC50 [19]: 21.4 µM | GI50 ([20]; OVCAR-5): 11.2 µM | CC50 ([20]; OVCAR-5, read-out: pLC50 (the source's name) (converted)): 53.7 µM | TGI ([20]; OVCAR-5, read-out: pTGI (converted)): 21.9 µM | GI50 [21]: 1620 nM | CC50 [21, 44]: 45.7 µM | TGI ([21]; read-out: pTGI (converted)): 13.2 µM | GI50 [22]: 53.7 nM | CC50 [22, 44]: 89.1 µM | TGI ([22]; read-out: pTGI (converted)): 12.3 µM | GI50 [23]: 2290 nM | CC50 [23, 44]: 43.7 µM | TGI ([23]; read-out: pTGI (converted)): 17 µM | GI50 [24]: 10.7 µM | CC50 [24, 44]: 89.1 µM | TGI ([24]; read-out: pTGI (converted)): 25.7 µM | GI50 [25]: 479 nM | LC50 [25]: 89.1 µM | TGI ([25]; read-out: pTGI (converted)): 9.12 µM | GI50 [26]: 52.5 nM | CC50 [26, 44]: 35.5 µM | TGI ([26]; read-out: pTGI (converted)): 5.37 µM | GI50 [27]: 759 nM | CC50 [27, 44]: 7.08 µM | TGI ([27]; read-out: pTGI (converted)): 1260 nM | GI50 [28]: 13.2 µM | CC50 [28, 44]: 60.3 µM | TGI ([28]; read-out: pTGI (converted)): 28.2 µM | GI50 [29]: 44.7 nM | CC50 [29, 44]: 89.1 µM | TGI ([29]; read-out: pTGI (converted)): 16.6 µM | GI50 [30]: 43.6 nM | CC50 [30, 44]: 53.7 µM | TGI ([30]; read-out: pTGI (converted)): 9.33 µM | GI50 [31]: 1380 nM | CC50 [31, 44]: 44.7 µM | TGI ([31]; read-out: pTGI (converted)): 15.5 µM | GI50 [32]: 75.9 nM | CC50 [32, 44]: 26.9 µM | TGI ([32]; read-out: pTGI (converted)): 4.68 µM | GI50 [33]: 389 nM | CC50 [33, 44]: 61.7 µM | TGI ([33]; read-out: pTGI (converted)): 9.12 µM | GI50 [34]: 1230 nM | LC50 (concentration killing 50% of cells) [34]: 50.1 µM | TGI ([34]; read-out: pTGI (converted)): 17.8 µM | GI50 [35]: 871 nM | LC50 [35]: 46.8 µM | TGI ([35]; read-out: pTGI (converted)): 15.1 µM | GI50 [36]: 16.2 µM | CC50 [36, 44]: 89.1 µM | TGI ([36]; read-out: pTGI (converted)): 60.3 µM | GI50 ([37]; HCT-15): 2950 nM | CC50 ([37]; HCT-15, read-out: pLC50 (the source's name) (converted)): 33.9 µM | TGI ([37]; HCT-15, read-out: pTGI (converted)): 6.76 µM | GI50 [38]: 741 nM | LC50 [38]: 89.1 µM | TGI ([38]; read-out: pTGI (converted)): 38 µM | GI50 [39]: 295 nM | CC50 [39, 44]: 44.7 µM | TGI ([39]; read-out: pTGI (converted)): 18.6 µM | GI50 ([40]; OVCAR-4): 8.51 µM | CC50 ([40]; OVCAR-4, read-out: pLC50 (the source's name) (converted)): 56.2 µM | TGI ([40]; OVCAR-4, read-out: pTGI (converted)): 24 µM | GI50 ([41]; UO-31): 81.3 nM | LC50 ([41]; UO-31): 32.4 µM | TGI ([41]; UO-31, read-out: pTGI (converted)): 2950 nM | GI50 [42]: 5.62 µM | LC50 (50% lethal concentration) [42]: 42.7 µM | TGI ([42]; read-out: pTGI (converted)): 19.1 µM | GI50 [43]: 138 nM | CC50 [43, 44]: 52.5 µM | TGI ([43]; read-out: pTGI (converted)): 20.4 µM
